Data published in ChEMBL document CHEMBL4138064, “Diazabicyclo analogues of maraviroc: synthesis, modeling, NMR studies and antiviral activity” (Medchemcomm, 2017).
Activity calls are given as the source filed them. The rule behind the calls is not given here.

Assays:
[1] = test system: Human immunodeficiency virus 1; assay: Antiviral activity against CCR5-dependent HIV1 SF162 infected in human TZM-bl cells assessed as reduction in virus infection incubated for 48 hrs by luciferase reporter gene based viral neutralization assay; type: functional; conditions: Human immunodeficiency virus 1, SF162, TZM-bl
In short: (§1)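 Env-pseudotyped viruses made in 293T cells by proviral DNA transfection and titred by luciferase in TZM-bl cells. 200 TCID50 of virus preincubated 1 h at 37 °C with serially diluted compound (10 to 0.001 μM) in D-MEM/10% FBS. 10^4 TZM-bl cells per well with 15 μg/mL DEAE-dextran were then added, 37 °C, 48 h and 72 h. Four replicates per point. Luciferase read-out.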

[2] = test system: Human immunodeficiency virus 1; assay: Antiviral activity against CCR5-dependent HIV1 clade B isolate QH0692 infected in human TZM-bl cells assessed as reduction in virus infection incubated for 48 hrs by luciferase reporter gene based viral neutralization assay; type: functional; conditions: Human immunodeficiency virus 1, clade B isolate QH0692, TZM-bl; in short: as §1
[3] = test system: Human immunodeficiency virus 1; assay: Antiviral activity against CCR5-dependent HIV1 clade B isolate 6535 infected in human TZM-bl cells assessed as reduction in virus infection incubated for 48 hrs by luciferase reporter gene based viral neutralization assay; type: functional; conditions: Human immunodeficiency virus 1, clade B isolate 6535, TZM-bl; in short: as §1
[4] = test system: Human immunodeficiency virus 1; assay: Antiviral activity against CCR5-dependent HIV1 clade B isolate PVO infected in human TZM-bl cells assessed as reduction in virus infection incubated for 48 hrs by luciferase reporter gene based viral neutralization assay; type: functional; conditions: Human immunodeficiency virus 1, clade B isolate PVO; in short: as §1
[5] = test system: Human immunodeficiency virus 1; assay: Antiviral activity against CCR5-dependent HIV1 clade B isolate AC10 infected in human TZM-bl cells assessed as reduction in virus infection incubated for 48 hrs by luciferase reporter gene based viral neutralization assay; type: functional; conditions: Human immunodeficiency virus 1, clade B isolate AC10, 48 h; in short: as §1
[6] = test system: Human immunodeficiency virus 1; assay: Antiviral activity against CCR5-dependent HIV1 cladC isolate ZM214 infected in human TZM-bl cells assessed as reduction in virus infection incubated for 48 hrs by luciferase reporter gene based viral neutralization assay; type: functional; conditions: Human immunodeficiency virus 1, cladC isolate ZM214, TZM-bl; in short: as §1
[7] = test system: Vesicular stomatitis virus; assay: Antiviral activity against VSV G SVA.MLV#922 infected in human TZM-bl cells assessed as reduction in virus infection incubated for 48 hrs by luciferase reporter gene based viral neutralization assay; type: functional; conditions: G SVA.MLV#922, TZM-bl; in short: as §1
[8] = test system: Human immunodeficiency virus 1; assay: Antiviral activity against CXCR4-dependent HIV1 HXB2 infected in human TZM-bl cells assessed as reduction in virus infection incubated for 48 hrs by luciferase reporter gene based viral neutralization assay; type: functional; conditions: Human immunodeficiency virus 1, HXB2, TZM-bl; in short: as §1
[9] = test system: Human immunodeficiency virus 1; assay: Antiviral activity against CCR5-dependent HIV1 SF162 infected in human TZM-bl cells assessed as reduction in virus infection incubated for 72 hrs by luciferase reporter gene based viral neutralization assay; type: functional, organism-based
In short: (§2)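 Single-round infection of TZM-bl cells with env-pseudotyped virus at 200 TCID50, preincubated 1 h at 37 °C with serial compound dilutions (10 to 0.001 μM) in D-MEM with 10% FBS. TZM-bl cells (10^4/well) carrying 15 μg/mL DEAE-dextran were then added and cultured 48 and 72 h at 37 °C, 5% CO2. Luciferase RLU were read in four replicates per point. IC90 was the 90% RLU drop versus virus-only wells, minus cell-only background.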

[10] = test system: Human immunodeficiency virus 1; assay: Antiviral activity against CCR5-dependent HIV1 clade B isolate QH0692 infected in human TZM-bl cells assessed as reduction in virus infection incubated for 72 hrs by luciferase reporter gene based viral neutralization assay; type: functional, organism-based; in short: as §2
[11] = test system: Human immunodeficiency virus 1; assay: Antiviral activity against CCR5-dependent HIV1 clade B isolate 6535 infected in human TZM-bl cells assessed as reduction in virus infection incubated for 72 hrs by luciferase reporter gene based viral neutralization assay; type: functional, organism-based; in short: as §2
[12] = test system: Human immunodeficiency virus 1; assay: Antiviral activity against CCR5-dependent HIV1 clade B isolate PVO infected in human TZM-bl cells assessed as reduction in virus infection incubated for 72 hrs by luciferase reporter gene based viral neutralization assay; type: functional, organism-based; in short: as §2
[13] = test system: Human immunodeficiency virus 1; assay: Antiviral activity against CCR5-dependent HIV1 clade B isolate AC10 infected in human TZM-bl cells assessed as reduction in virus infection incubated for 72 hrs by luciferase reporter gene based viral neutralization assay; type: functional, organism-based; in short: as §2
[14] = test system: Human immunodeficiency virus 1; assay: Antiviral activity against CCR5-dependent HIV1 cladC isolate ZM214 infected in human TZM-bl cells assessed as reduction in virus infection incubated for 72 hrs by luciferase reporter gene based viral neutralization assay; type: functional, organism-based; in short: as §2
[15] = test system: Vesicular stomatitis virus; assay: Antiviral activity against VSV G SVA.MLV#922 infected in human TZM-bl cells assessed as reduction in virus infection incubated for 72 hrs by luciferase reporter gene based viral neutralization assay; type: functional, organism-based; in short: as §1
[16] = test system: Human immunodeficiency virus 1; assay: Antiviral activity against CXCR4-dependent HIV1 HXB2 infected in human TZM-bl cells assessed as reduction in virus infection incubated for 72 hrs by luciferase reporter gene based viral neutralization assay; type: functional, organism-based; in short: as §2
TZM [17] = assay: Toxicity in human TZM-bl cells assessed as reduction in cell proliferation at 10 uM incubated for 48 hrs by trypan blue staining based assay
TZM [18] = assay: Toxicity in human TZM-bl cells assessed as reduction in cell proliferation at 10 uM incubated for 72 hrs by trypan blue staining based assay

SMILES	IC90 [1]	IC90 [2]	IC90 [3]	IC90 [4]	IC90 [5]	IC90 [6]	IC90 [7]	IC90 [8]	Activity [9]	Activity [10]	Activity [11]	Activity [12]	Activity [13]	Activity [14]	Activity [15]	Activity [16]	Activity (TZM [17])	Activity (TZM [18])
Cc1nnc(C(C)C)n1[C@H]1C[C@H]2CC[C@@H](C1)N2CC[C@H](NC(=O)C1CCC(F)(F)CC1)c1ccccc1 [MARAVIROC]	80 to 470 nM	80 to 470 nM	80 to 470 nM	80 to 470 nM	80 to 470 nM	80 to 470 nM	> 10000 nM	> 10000 nM	Active	Active	Active	Active	Active	Active	Active	Active	–	–
Cc1nnc(C(C)C)n1N1CC2CCCC(C1)N2CC[C@H](NC(=O)C1CCC(F)(F)CC1)c1ccccc1	90 to 3540 nM	90 to 3540 nM	90 to 3540 nM	90 to 3540 nM	90 to 3540 nM	90 to 3540 nM	> 10000 nM	> 10000 nM	Active	Active	Active	Active	Active	Active	Active	Active	Non-Toxic	Non-Toxic
Cc1nnc(C(C)C)n1[C@@H]1C[C@H]2CC[C@@H](C1)N2CC[C@H](NC(=O)C1CCC(F)(F)CC1)c1ccccc1 [MARAVIROC]	–	–	–	–	–	–	–	–	–	–	–	–	–	–	–	–	Non-Toxic	Non-Toxic
Cc1nnc(C(C)C)n1N1CC2CCC(C1)N2CC[C@H](NC(=O)C1CCC(F)(F)CC1)c1ccccc1	20 to 1520 nM	20 to 1520 nM	20 to 1520 nM	20 to 1520 nM	20 to 1520 nM	20 to 1520 nM	> 10000 nM	> 10000 nM	Active	Active	Active	Active	Active	Active	Active	Active	Non-Toxic	Non-Toxic
